High-throughput results deposited in PubChem BioAssay by several laboratories.
Rtt109 Vps75: blocks Candida albicans Rtt109/Vps75 acetyltransferase activity. purified Rtt109/Vps75, ThioGlo CoA-SH fluorescence, 4 h. inhibition, % at 34.9 µM. actives 0.16% (n = 330,000). AID 540336;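 active = inhibition of at least 50% in every replicate; inconclusive = best replicate reaches 50% inhibition but some replicates fall short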
Target sequence (Q5AAJ8 whole entry, looked up): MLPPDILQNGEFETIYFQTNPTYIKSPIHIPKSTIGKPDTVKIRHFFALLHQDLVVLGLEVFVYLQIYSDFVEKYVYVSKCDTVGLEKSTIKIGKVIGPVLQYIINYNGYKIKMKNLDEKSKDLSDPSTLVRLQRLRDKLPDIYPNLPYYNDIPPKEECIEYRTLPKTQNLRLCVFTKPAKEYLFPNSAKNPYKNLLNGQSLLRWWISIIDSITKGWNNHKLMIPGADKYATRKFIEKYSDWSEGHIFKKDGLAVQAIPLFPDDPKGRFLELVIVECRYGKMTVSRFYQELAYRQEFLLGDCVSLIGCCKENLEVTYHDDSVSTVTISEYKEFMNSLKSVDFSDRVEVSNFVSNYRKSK
HDAC3 inh: human HDAC3 inhibition | O15379 | recombinant HDAC3, fluorogenic peptide/trypsin coupled, fluorescence | inhibition, % at 8.3 µM | actives 0.15% (n = 320,000); in the data active = inhibition above about 26%, passing the limit was not always enough; inconclusive = no clear call, values can overlap the other calls
UCH37 DUB inh: human UCH37 deubiquitinating enzyme inhibition; Q9Y5K5; purified proteasome/UCH37, Ub-AMC cleavage fluorescence; inhibition, % (test concentration not listed); actives 0.33% (n = 330,000);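 active = mean inhibition over replicate wells above about 20%, limit read from the data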
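Assay system: Proteasome-bound UCH37. Buffer or medium: pH 7.4 Tris-HCl (50 mM) with ovalbumin, ATP-MgCl2, DTT. Incubation: 30 min preincubation with enzyme, 25 min cleavage at room temperature. Measured by: fluorescence, ex 355 nm, em 460 nm. Read-out basis: percent inhibition. Control set: wells without proteasome as full block, compound-free enzyme plus substrate as uninhibited.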
M18AAP inhibitor: blocks P. falciparum M18 aspartyl aminopeptidase. recombinant PfM18AAP, H-Glu-NHMec fluorogenic cleavage. inhibition, % at 7.35 µM. actives 1.2% (n = 290,000). AID 1822;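 active = inhibition above the campaign mean inhibition over all tested compounds plus 3 SD, cut at about 28% in these data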
ALR inh: blocks human ALR sulfhydryl oxidase activity; purified ALR, DTT oxidation, H2O2 HRP-luminol luminescence; P55789; inhibition, % (concentration not given with the values); AID 485317; actives 3.8% (n = 290,000);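 active = mean replicate inhibition above about 79%, with every replicate also reaching it, limit read from the data; inconclusive = only one of the two criteria met; inactive = mean below limit and not every replicate reaching it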
Target sequence (P55789 whole entry, looked up): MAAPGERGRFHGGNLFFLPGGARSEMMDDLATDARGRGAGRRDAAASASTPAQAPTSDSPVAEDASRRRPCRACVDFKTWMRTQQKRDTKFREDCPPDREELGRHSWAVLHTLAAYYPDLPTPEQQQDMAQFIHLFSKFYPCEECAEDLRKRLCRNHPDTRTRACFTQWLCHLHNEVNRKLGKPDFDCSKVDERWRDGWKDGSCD
FAS-TE inh: inhibitors of human fatty acid synthase thioesterase domain | inhibition, % at 15 µM | AID 602261 | actives 0.67% (n = 360,000) | recombinant FAS-TE, OMFH fluorogenic substrate, fluorescence endpoint;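 active = compounds whose normalised, plate-corrected inhibition of enzyme fluorescence in the single-dose primary screen is 50% or more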
Hits are given with their value; – = inactive; ? = inconclusive; · = no result given. Most compounds without a hit are left out; they make up all but 4.6% or so of the library.

SMILES | Rtt109 Vps75 | HDAC3 inh | UCH37 DUB inh | M18AAP inhibitor | ALR inh | FAS-TE inh
COc1ccc(NC(=O)CN(C)C(=O)CSc2ccc3c(c2)OCCO3)cc1 | – | – | – | – | 98 | –
O=C(c1cnn(C(=O)c2ccc(O)cc2)c1)c1ccccc1O | · | 75.7 | · | – | · | ·
C[C@H](NC(=O)OC(C)(C)C)c1nnc(SCC(=O)Nc2cccc(Cl)c2)o1 | – | – | – | – | 96 | –
O=C1C(c2ccccc2)=[N+]([O-])c2ccccc21 | – | – | – | · | 91.4 | –
Cc1ccc(NC(=O)CSc2nc(=O)n(CCN3CCOCC3)c3c2CCCC3)cc1 | · | ? | – | · | – | –
CC(=O)c1ccc(N2CCN(CC(O)COC(c3ccccc3)c3ccccc3)CC2)cc1 (centres undefined) | 55 | – | – | – | – | –
O=C(Oc1ccc(=O)n(-c2ccccc2)n1)c1ccc(F)cc1 | – | ? | – | – | – | –
CSc1ccc(C(=S)N2CCCC2)cc1 | – | – | – | – | – | –
Cc1csc(Nc2ccccc2)[n+]1-c1ccccc1 | – | – | – | – | 99 | –
N#Cc1cc(-c2ccccc2)oc1NC(=O)c1ccccc1 | – | – | – | – | 79 | –
C=C(C)Cn1c(SCC(=O)NN=Cc2c(O)ccc3ccccc23)nc2ccccc2c1=O | · | · | – | · | · | ·
Cc1cccn2cc(CCNS(=O)(=O)c3cccs3)nc12 | 55 | – | – | – | · | –
Cc1ccc(-c2cn3cccnc3n2)cc1 | – | – | – | – | – | –
Cc1ccc(NC2c3ncccc3C(=O)N2C2CCCCC2)cc1 (centres undefined) | – | – | – | – | 96 | –
CC(=NNc1ccc(Cl)c(C(=O)O)c1)c1ccc[nH]1 | · | · | – | · | · | ·
Cc1nn(C)c(-c2n[nH]c(=S)n2Cc2ccco2)c1Cl | – | – | – | – | – | –
CC(=O)NS(=O)(=O)c1ccc(Nc2ccc([N+](=O)[O-])c3nonc23)cc1 | – | – | 25 | – | – | –
Cc1ccc(-n2c(=S)[nH]c3c(oc4ccccc43)c2=O)cc1 | – | – | – | – | – | –
Fc1ccc(-c2csc(NC3=NCCC3)n2)cc1 | – | – | – | – | 97 | –
COc1cc(C=NNc2ccc([N+](=O)[O-])cc2S(=O)(=O)N2CCOCC2)cc(OC)c1OC | · | · | – | · | · | ·
O=C(CNc1cccc([N+](=O)[O-])c1)NN=Cc1ccc(F)cc1 | · | · | – | · | · | ·
COCCCn1c(CCC(=O)O)ccc1-c1cccs1 | – | – | – | – | 98 | –
Nc1ccc2nc(-c3ccccc3)[nH]c2c1 | – | – | – | – | 99 | –
CC1CCN(C(=O)CSc2nc3ccccc3s2)CC1 | – | – | · | – | 99 | –
COc1cccc(CN2CCc3[nH]c(=S)[nH]c(=O)c3C2)c1 | – | · | – | 30 | – | –
SMILES | Rtt109 Vps75 | HDAC3 inh | UCH37 DUB inh | M18AAP inhibitor | ALR inh | FAS-TE inh
CC1CCCC(=NNS(=O)(=O)c2ccccc2)C1 (centres undefined) | · | · | – | · | · | ·
CC(=O)Nc1ccc(-c2cn3cc(C)ccc3n2)cc1 | – | – | – | – | – | –
CC(C)Cn1c(N)c(C=O)c(=O)n(C)c1=O | · | – | – | – | 99.7 | –
CC(=NNC(=O)CNC(=O)C(c1ccccc1)c1ccccc1)c1ccc(C)cc1 | · | · | – | · | · | ·
CCn1c(-c2ccc(Cl)cc2)n[nH]c1=S | – | – | – | – | 98 | –
COc1ccc(C(=O)C(CCC(CNC(C)(C)C)C(=O)c2ccc(OC)cc2)CNC(C)(C)C)cc1 (centres undefined) | 62 | – | – | – | ? | –
CCON=C(C)c1c(O)c2ccccc2n(C)c1=O | · | · | – | · | · | ·
COc1cc(/C=C2/SC(=S)N(C)C2=O)ccc1OC(=O)c1ccco1 | – | – | – | – | – | –
ON=C1CC2(Cc3nonc31)OCCO2 | · | · | – | · | · | ·
CC(C)(C)OC(=O)N1CCC(NC(=O)c2nc[nH]c2C(=O)NCc2ccccc2)CC1 | – | – | – | · | – | –
Nc1c(C(=O)c2ccccc2)sc2snc(SCC(=O)c3ccccc3)c12 | – | – | – | 31 | – | –
CCCN1C(=O)S/C(=C/c2ccc(N3CCOCC3)o2)C1=O | – | – | – | – | 99 | –
Cc1ccc(/C=N\Nc2nc3ccc(Cl)cc3[nH]2)o1 | – | – | · | – | 95 | –
COc1ccc(-c2nc(CS(=O)CC(=O)N3CCN(C)CC3)c(C)o2)cc1 (centres undefined) | – | – | – | – | 99 | –
CN1CCN(C=NC2=C(C#N)C(c3ccccc3)C3=C(CC(C)(C)CC3=O)O2)CC1 (centres undefined) | · | · | – | · | · | ·
O=C(O)c1cc(N/N=C/c2ccc(OCc3ccccc3)cc2)ccc1Cl | – | – | · | – | 97 | –
CSCc1ccc(C(=O)N2CCCC(Nc3ccc4c(c3)OCCO4)C2)o1 (centres undefined) | – | – | – | – | 99 | –
O=C(NN=Cc1cccc2ccccc12)C(=O)N1CCCC1 | · | · | – | · | · | ·
COc1cc(C(=O)NN=C(C)c2ccc3c(c2)OCO3)cc(OC)c1OC | · | · | – | · | · | ·
COc1ccc(C(=O)Oc2ccc(C=NNC(=O)c3cccnc3)cc2OC)cc1 | · | · | – | · | · | ·
CN(C)c1ccc(C=NNC(=O)CCCO)cc1 | · | · | – | · | · | ·
O=C(Cn1cncn1)NCc1ccccc1Br | – | – | – | – | – | –
CC(C)(/C=N/O)N(O)C=C1C=CC(=O)C=C1 | – | · | · | – | 99 | –
Cc1ccsc1C(=O)NN=C/C=C/c1ccccc1[N+](=O)[O-] | · | · | – | · | · | ·
COc1ccc(C=NN2CCN(C3c4ccccc4-c4ccccc43)CC2)cc1OC | · | · | – | · | · | ·
SMILES | Rtt109 Vps75 | HDAC3 inh | UCH37 DUB inh | M18AAP inhibitor | ALR inh | FAS-TE inh
COc1ccc(NC(=O)CSc2nnc(C3CCCCC3)n2-c2ccccc2)cc1 | – | – | – | – | – | –
COc1ccc(C=NN(CCC(=O)NC(C)(C)C)C2=NS(=O)(=O)c3ccccc32)cc1 | · | · | – | · | · | ·
COc1cc(C=NNC(=O)C(=O)NCc2ccco2)ccc1O | · | · | – | · | · | ·
C=CCSc1nnc(-c2ccccc2N=Cc2c(C)[nH]n(-c3ccccc3)c2=O)c(=O)[nH]1 | – | – | – | – | 97 | –
COc1cc(/C=N/NC(=O)CSCc2ccc([N+](=O)[O-])cc2)cc(OC)c1OC | – | – | · | – | 98.2 | –
COc1cc(/C=C2/CCCC(C(=O)C(F)(F)F)=C2O)ccc1O | – | · | – | – | · | –
O=C(c1ccco1)N1CCCC(Nc2ccc3c(c2)OCCO3)C1 (centres undefined) | – | – | – | – | 99 | –
CCCn1c(=O)c(C(=O)NN=Cc2ccccc2F)c(O)c2ccccc21 | · | · | – | · | · | ·
Cn1c(=O)c2[nH]c(Cc3cccc(O)c3)nc2n(C)c1=O | – | · | – | · | · | –
CCCCNC(=O)C1CC(c2cccc([N+](=O)[O-])c2)=NO1 (centres undefined) | – | – | – | – | – | –
